Converted amounts (≈) assume the structure as drawn. The source made the active and inactive calls. The rule behind the calls is not given here.
Legend:
[1] = Selectivity index, ratio of HC50 for rabbit erythrocyte to MIC99 for Streptococcus faecium ATCC 10541; type: functional
Staphylococcus aureus [2] = assay: Antibacterial activity against methicillin-resistant Staphylococcus aureus ATCC […] after 20 to 22 hrs by CLSI broth macro-dilution method; type: functional
Pseudomonas aeruginosa = assay: Antibacterial activity against Pseudomonas aeruginosa ATCC 27853 after 20 to 22 hrs by CLSI broth macro-dilution method; type: functional
[3] = Selectivity index, ratio of HC50 for rabbit erythrocyte to MIC99 for Staphylococcus aureus ATCC 29737; type: functional
Mus musculus [4] = assay: Toxicity against wild type C57BL6 mouse at 25 mg/kg, iv after 24 hrs; type: organism-based; design: dose 25 mg/kg, route intravenous; settings: in vivo
Procedure, shortened: (§1)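 Mice received a single bolus injection, 25 mg/kg intravenous or 50 mg/kg intraperitoneal, with survival recorded at 24 h; 2 animals per route.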

Staphylococcus aureus [5] = assay: Antimicrobial activity against in Staphylococcus aureus assessed as disruption of bacterial membrane at 10 uM by fluorescence microscopy; type: functional, organism-based
Procedure, shortened: (§2)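 S. aureus DM4001 treated with 10 μM agent and incubated with the membrane-impermeant nucleic-acid dye SYTOX Green. Permeabilization was read as increased fluorescence intensity and confirmed by fluorescence microscopy counting green-stained cells.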

Staphylococcus aureus [6] = assay: Antimicrobial activity against Staphylococcus aureus assessed as disruption of bacterial membrane at 10 uM by SYTOX green uptake assay; type: functional, organism-based; procedure, shortened: as §2
[7] = Partition coefficient, log P of the compound by HPLC analysis; type: physicochemical; settings: octanol/water; read-out: logP
Procedure, shortened: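 Partition coefficient measured by HPLC following OECD guidelines for the testing of chemicals.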

Mus musculus [8] = assay: Toxicity against wild type C57BL6 mouse at 50 mg/kg, ip after 24 hrs; type: organism-based; design: dose 50 mg/kg, route intraperitoneal; settings: in vivo; procedure, shortened: as §1
[9] = Selectivity index, ratio of HC50 for rabbit erythrocyte to MIC99 for Staphylococcus aureus 10:DB6506; type: functional
Staphylococcus aureus [10] = assay: Antibacterial activity against Staphylococcus aureus ATCC 29213 after 20 to 22 hrs by CLSI broth macro-dilution method; type: functional
Staphylococcus aureus [11] = assay: Antibacterial activity against methicillin-resistant Staphylococcus aureus DM21455 assessed as log reduction in CFU at 0.5 X MIC to 1 X MIC after 2 hrs by surface-spread plate method relative to control; type: functional
Staphylococcus aureus [12] = assay: Antibacterial activity against Staphylococcus aureus ATCC 700699 at 4 X MIC after 20 to 22 hrs; type: functional, organism-based
[13] = Selectivity index, ratio of HC50 for rabbit erythrocyte to MIC99 for methicillin-resistant Staphylococcus aureus ATCC 700669; type: functional
Staphylococcus aureus [14] = assay: Antibacterial activity against methicillin-resistant Staphylococcus aureus DM21455 assessed as reduction in viable count at 4 X MIC after 10 mins by surface-spread plate method relative to control; type: functional
Enterococcus faecalis [15] = assay: Antibacterial activity against Enterococcus faecalis ATCC 29212 after 20 to 22 hrs by CLSI broth macro-dilution method; type: functional
Staphylococcus aureus [16] = assay: Antimicrobial activity against Staphylococcus aureus DM4001 assessed as depolarization of bacterial membrane at 12.5 ug/ml by DiSC3-5-based cytoplasmic membrane depolarization assay; type: functional, organism-based
Procedure, shortened: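 Clinical S. aureus DM4001 was loaded with the membrane-potential dye DiSC3-5, which self-quenches in polarized membranes. Agent added at 12.5 μg/mL. Depolarization was read as the rise in fluorescence intensity (counts per second) over time.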

[17] = Selectivity index, ratio of HC50 for rabbit erythrocyte to MIC99 for methicillin-resistant Staphylococcus aureus DM09808R; type: functional
[18] = test system: Staphylococcus epidermidis; assay: Antibacterial activity against Staphylococcus epidermidis ATCC 12228 after 20 to 22 hrs by CLSI broth macro-dilution method
[19] = Selectivity index, ratio of HC50 for rabbit erythrocyte to MIC99 for methicillin-resistant Staphylococcus aureus DM21595; type: functional
Staphylococcus aureus [20] = assay: Antibacterial activity against methicillin-resistant Staphylococcus aureus DB57964/04 after 20 to 22 hrs by CLSI broth macro-dilution method; type: functional
Staphylococcus aureus [21] = assay: Antibacterial activity against methicillin-resistant Staphylococcus aureus clinical isolate DM21455 after 20 to 22 hrs by CLSI broth macro-dilution method; type: functional
[22] = Selectivity index, ratio of HC50 for rabbit erythrocyte to MIC99 for methicillin-resistant Staphylococcus aureus DR68004; type: functional
[23] = Hemolytic activity against rabbit erythrocytes after 60 mins by spectrophotometric analysis; type: ADME, cell-based, Oryctolagus cuniculus, Erythrocyte
Klebsiella pneumoniae = assay: Antibacterial activity against Klebsiella pneumoniae ATCC 10031 after 20 to 22 hrs by CLSI broth macro-dilution method; type: functional
Staphylococcus aureus [24] = assay: Antibacterial activity against Staphylococcus aureus ATCC 6538P after 20 to 22 hrs by CLSI broth macro-dilution method; type: functional
[25] = Selectivity index, ratio of HC50 for rabbit erythrocyte to MIC99 for Staphylococcus aureus ATCC 6538P; type: functional
[26] = Selectivity index, ratio of HC50 for rabbit erythrocyte to MIC99 for Enterococcus faecalis ATCC 29212; type: functional
Staphylococcus aureus [27] = assay: Antibacterial activity against methicillin-resistant Staphylococcus aureus DM21455 assessed as reduction in viable count at 2 X MIC after 5 mins by surface-spread plate method relative to control; type: functional
Staphylococcus aureus [28] = assay: Antibacterial activity against methicillin-resistant Staphylococcus aureus DM09808R obtained from eye isolate after 20 to 22 hrs by CLSI broth macro-dilution method; type: functional
[29] = Selectivity index, ratio of HC50 for rabbit erythrocyte to MIC99 for methicillin-resistant Staphylococcus aureus DR42412; type: functional
[30] = Toxicity against New Zealand White rabbit corneal epithelium assessed as effect on wound closure at 50 ug/ml by Slit lamp photography relative to control; type: tissue-based, Oryctolagus cuniculus, Cornea; settings: in vivo
Procedure, shortened: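 A 5 mm corneal epithelial abrasion was made with a sterile trephine and the epithelium removed with a mini blade. Eyes were treated with saline, vancomycin 50 μg/mL, or agent 50 μg/mL. Wound closure was tracked over time from fluorescein-stained photographs of defect size.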

[31] = Selectivity ratio of HC50 for rabbit erythrocyte to MIC99 for Staphylococcus aureus ATCC 29213; type: functional
[32] = Selectivity index, ratio of HC50 for rabbit erythrocyte to MIC99 for methicillin-resistant Staphylococcus aureus DB57964/04; type: functional
Staphylococcus aureus [33] = assay: Antibacterial activity against methicillin-resistant Staphylococcus aureus DM21595 obtained from wound isolate after 20 to 22 hrs by CLSI broth macro-dilution method; type: functional
[34] = Selectivity ratio of HC50 for rabbit erythrocyte to MIC99 for methicillin-resistant Staphylococcus aureus clinical isolate DM21455; type: functional
Staphylococcus aureus [35] = assay: Antibacterial activity against methicillin-resistant Staphylococcus aureus DM21455 after 20 to 22 hrs by multipassage resistance selection method; type: functional, organism-based
Staphylococcus aureus [36] = assay: Antibacterial activity against Staphylococcus aureus ATCC 6538 after 20 to 22 hrs by CLSI broth macro-dilution method; type: functional
Staphylococcus aureus [37] = assay: Antibacterial activity against methicillin-resistant Staphylococcus aureus DR42412 obtained from sputum isolate after 20 to 22 hrs by CLSI broth macro-dilution method; type: functional
Mus musculus [38] = assay: Toxicity against wild type C57BL6 mouse assessed as corneal opacity at 400 ug/ml administered topically 5 times a day by Slit lamp photography; type: organism-based, Cornea; settings: in vivo, topical_or_ocular
Procedure, shortened: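 Mouse eyes given topical drops five times per day at 400 μg/mL; cornea examined by slit lamp photography for clinical signs of toxicity and corneal opacity.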

[39] = Selectivity index, ratio of HC50 for rabbit erythrocyte to MIC99 for Staphylococcus aureus ATCC 6538; type: functional
Staphylococcus aureus [40] = assay: Antibacterial activity against methicillin-resistant Staphylococcus aureus DR68004 obtained from blood isolate after 20 to 22 hrs by CLSI broth macro-dilution method; type: functional
Enterococcus faecalis [41] = assay: Antibacterial activity against Enterococcus faecalis ATCC 29212 after 20 to 22 hrs by multipassage resistance selection method; type: functional, organism-based
Enterococcus faecium = assay: Antibacterial activity against Streptococcus faecium ATCC 10541 after 20 to 22 hrs by CLSI broth macro-dilution method; type: functional
Staphylococcus aureus [42] = assay: Antibacterial activity against vancomycin-intermediate resistant Staphylococcus aureus 10:DB6506 after 20 to 22 hrs by multipassage resistance selection method; type: functional, organism-based
[43] = Dissociation constant, pKa of the compound; type: physicochemical
Staphylococcus aureus [44] = assay: Antibacterial activity against vancomycin-intermediate resistant Staphylococcus aureus 10:DB6506 after 20 to 22 hrs by CLSI broth macro-dilution method; type: functional
[45] = Selectivity index, ratio of HC50 for rabbit erythrocyte to MIC99 for […] ATCC 12228; type: functional
Staphylococcus aureus [46] = assay: Antibacterial activity against methicillin-resistant Staphylococcus aureus DM21455 assessed as reduction in viable count after 5 to 10 mins by surface-spread plate method; type: functional, organism-based
Staphylococcus aureus [47] = assay: Antibacterial activity against Staphylococcus aureus ATCC 29737 after 20 to 22 hrs by CLSI broth macro-dilution method; type: functional
Staphylococcus aureus [48] = assay: Antimicrobial activity against Staphylococcus aureus DM4001 assessed as morphological changes by scanning electron microscopy relative to control; type: functional, organism-based

Compound: CCN(CC)CCCCOc1cc2oc3cc(OCCCCN(CC)CC)c(OC)c(CC=C(C)C)c3c(=O)c2c(O)c1CC=C(C)C
- Selectivity Index [1]: 100.5
- MIC (Staphylococcus aureus [2]): 0.095 µg/mL (≈ 0.143 µM)
- MIC (Pseudomonas aeruginosa): 50 µg/mL (≈ 75.2 µM)
- Selectivity Index [3]: 12.6
- Activity (Mus musculus [4]): Non-toxic
- Activity (Staphylococcus aureus [5]): Active
- Activity (Staphylococcus aureus [6]): Active
- logP [7]: 6.72
- Activity (Mus musculus [8]): Non-toxic
- Selectivity Index [9]: 25.1
- MIC99 (Staphylococcus aureus [10]): 0.39 µg/mL (≈ 0.587 µM)
- FC (Staphylococcus aureus [11]): 3
- Activity (Staphylococcus aureus [12]): Active
- Selectivity Index [13]: 206.3
- Activity (Staphylococcus aureus [14]): 99.9%
- MIC (Enterococcus faecalis [15]): 0.78 µg/mL (≈ 1.17 µM)
- Activity (Staphylococcus aureus [16]): Active
- Selectivity Index [17]: 12.6
- MIC [18]: 0.78 µg/mL (≈ 1.17 µM)
- Selectivity Index [19]: 50.3
- MIC (Staphylococcus aureus [20]): 0.78 µg/mL (≈ 1.17 µM)
- MIC99 (Staphylococcus aureus [21]): 0.39 µg/mL (≈ 0.587 µM)
- Selectivity Index [22]: 12.6
- HC50 at 1 h [23]: 19.6 µM
- MIC (Klebsiella pneumoniae): 40 µg/mL (≈ 60.2 µM)
- MIC (Staphylococcus aureus [24]): 0.78 µg/mL (≈ 1.17 µM)
- Selectivity Index [25]: 25.1
- Selectivity Index [26]: 25.1
- Activity (Staphylococcus aureus [27]): 99.9%
- MIC (Staphylococcus aureus [28]): 1.56 µg/mL (≈ 2.35 µM)
- Selectivity Index [29]: 50.3
- Activity [30]: Non-toxic
- Selectivity ratio [31]: 50.3
- Selectivity Index [32]: 25.1
- MIC (Staphylococcus aureus [33]): 0.39 µg/mL (≈ 0.587 µM)
- Selectivity ratio [34]: 50.3
- Activity (Staphylococcus aureus [35]): Active
- MIC (Staphylococcus aureus [36]): 1.56 µg/mL (≈ 2.35 µM)
- MIC (Staphylococcus aureus [37]): 0.39 µg/mL (≈ 0.587 µM)
- Activity (Mus musculus [38]): Non-toxic
- Selectivity Index [39]: 12.6
- MIC (Staphylococcus aureus [40]): 1.56 µg/mL (≈ 2.35 µM)
- Activity (Enterococcus faecalis [41]): Active
- MIC (Enterococcus faecium): 0.195 µg/mL (≈ 0.293 µM)
- Activity (Staphylococcus aureus [42]): Active
- pKa [43]: 11
- MIC (Staphylococcus aureus [44]): 0.78 µg/mL (≈ 1.17 µM)
- Selectivity Index [45]: 25.1
- Activity (Staphylococcus aureus [46]): Dose-dependent effect
- MIC (Staphylococcus aureus [47]): 1.56 µg/mL (≈ 2.35 µM)
- Activity (Staphylococcus aureus [48]): Active

Reference: ChEMBL document CHEMBL2331269, “Design and synthesis of amphiphilic xanthone-based, membrane-targeting antimicrobials with improved membrane selectivity” (J Med Chem, 2013)
